Data reported in PubChem BioAssay.
The source made the active and inactive calls.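 Rule for the calls, unless noted: active = viability at or below 30% in both replicate assays; inconclusive = viability at or below 30% in just one of the two assays; inactive = the rest.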

Tests used:
[1] = Her2 expression decrease, cell viability multiplex – SKBR3 breast tumor cells, AlphaScreen, ATP viability, primary screen (AID 461;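 active = Her2 level under about 52% in both replicate screens, with viability over 70% of control, limit read from the data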;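 for Her2 level: lower value means less Her2 protein in the cells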;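 for viability: percent of carrier control wells set as 100% viability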); details: SKBR3 Her2 protein level, 18-24 h, measured here: SKBR3 viability, ATP luminescence, at 10 µM
[2] = target: Receptor tyrosine-protein kinase erbB-2 (Homo sapiens) (UniProt P04626); test: as above; details: 18-24 h, at 10 µM, stronger effect = lower value
Chain of Receptor tyrosine-protein kinase erbB-2 (Homo sapiens) (P04626 whole entry, looked up): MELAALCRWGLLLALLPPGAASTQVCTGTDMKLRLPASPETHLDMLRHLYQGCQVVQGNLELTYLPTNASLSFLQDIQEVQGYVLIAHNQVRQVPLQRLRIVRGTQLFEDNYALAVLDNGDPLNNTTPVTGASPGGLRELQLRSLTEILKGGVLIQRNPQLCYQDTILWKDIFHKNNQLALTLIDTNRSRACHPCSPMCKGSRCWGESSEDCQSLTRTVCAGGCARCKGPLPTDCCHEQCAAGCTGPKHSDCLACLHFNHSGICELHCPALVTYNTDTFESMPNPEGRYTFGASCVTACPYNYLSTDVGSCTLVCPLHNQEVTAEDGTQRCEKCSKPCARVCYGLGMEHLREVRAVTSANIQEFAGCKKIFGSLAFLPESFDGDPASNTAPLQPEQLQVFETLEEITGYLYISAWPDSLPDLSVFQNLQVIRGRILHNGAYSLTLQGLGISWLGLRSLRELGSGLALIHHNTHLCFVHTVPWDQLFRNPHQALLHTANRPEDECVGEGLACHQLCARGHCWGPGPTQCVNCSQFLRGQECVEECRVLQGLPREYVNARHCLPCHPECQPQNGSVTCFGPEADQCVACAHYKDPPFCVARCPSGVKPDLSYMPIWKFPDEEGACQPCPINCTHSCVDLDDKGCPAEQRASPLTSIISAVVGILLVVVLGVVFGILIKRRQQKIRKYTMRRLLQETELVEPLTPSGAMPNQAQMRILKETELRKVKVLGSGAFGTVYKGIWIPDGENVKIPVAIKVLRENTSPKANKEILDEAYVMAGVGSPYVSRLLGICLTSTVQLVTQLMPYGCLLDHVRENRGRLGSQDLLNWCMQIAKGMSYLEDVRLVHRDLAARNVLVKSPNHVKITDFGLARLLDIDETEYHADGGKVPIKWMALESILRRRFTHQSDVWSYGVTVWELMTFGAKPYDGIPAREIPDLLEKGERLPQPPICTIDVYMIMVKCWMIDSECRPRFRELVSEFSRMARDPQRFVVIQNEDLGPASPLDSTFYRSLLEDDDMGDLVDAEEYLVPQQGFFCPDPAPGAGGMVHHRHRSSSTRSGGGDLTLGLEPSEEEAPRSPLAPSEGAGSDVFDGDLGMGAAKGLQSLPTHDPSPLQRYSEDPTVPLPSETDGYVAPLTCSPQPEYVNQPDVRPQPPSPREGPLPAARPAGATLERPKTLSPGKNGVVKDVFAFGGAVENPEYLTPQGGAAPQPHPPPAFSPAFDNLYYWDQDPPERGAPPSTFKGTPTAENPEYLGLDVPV

[3] = reduced viability of SK-BR-3 breast cancer cells – cell-based, 24 h, human, pilot screen (AID 572;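 active = viability at or below 10% of carrier control in both of two separate runs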;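 note: compound exposure lasted between 18 and 24 h rather than exactly 24 h; 100% = carrier-treated control wells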); details: SK-BR-3 viability, CellTiter-Glo luminescence, at 10 µM, stronger effect = lower value
[4] = HUVEC growth inhibition – cell-based, human, primary screen (AID 575); details: HUVEC proliferation, CellTiter-Glo luminescence, 72 h; at 10 µM; stronger effect = lower value;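 note: 100% = median of untreated cell wells with 0.1% DMSO on each plate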
Procedure, shortened: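 material = primary HUVEC, no more than 12 passages | input = 1250 cells per well | controls = vehicle and MePR control wells | measured by = CTG luminescence | times = 72 h compound incubation | format = collagen-coated 384-well format | read-out = % viability vs DMSO wells | doses = single 10 µM dose, 0.1% DMSO, from 5x medium stock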

[5] = H69AR cell proliferation blockers – human, duplicate replicates, primary screen (AID 580;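 active = viability at or under a set limit in both replicates, limit being median viability minus 3 SD, cut at about 48% in these data, passing the limit was not always enough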;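 note: 100% = mean luminescence of untreated wells and 0% = no signal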); details: H69AR lung tumor cells viability, ATP luminescence, 72 h; at 10 µM; stronger effect = lower value
[6] = MRP1 drug-resistance reversers in H69AR cells – cell-based, doxorubicin co-treatment, pilot screen (AID 601;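 active = viability loss from added drug above about 55%, and viability with drug at most 40%, in both replicates, limit read from the data, passing the limit was not always enough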); details: CellTiter-Glo, 72 h, at 10 µM; for differential viability (reversal): stronger effect = higher value
[7] = yeast transport mutant growth inhibition pilot in 384-well plates, post-Golgi transport modulator project (AID 636; in the data active = inhibition above about 31%); details: absorbance 615 nm, about 18 h, stronger effect = higher value
[8] = growth suppression of yeast trafficking mutant, preliminary HTS, modulators of trafficking downstream of Golgi apparatus project, 1536-format plate, OD 615 nm (AID 637; in the data active = inhibition above about 30%); details: yeast transport mutant growth, absorbance 615 nm, 18 h; stronger effect = higher value
[9] = H69AR cells + 2 uM doxorubicin, measured here: viability with 2 uM doxorubicin, stronger effect = lower value
[10] = H69AR cells, compound alone cytotoxicity

Structure (SMILES) | viability [1] [%] | Her2 level [2] | viability [3] | viability [4] | viability [5] | differential viability (reversal) ([6]; H69AR cells + 2 uM doxorubicin) | viability [6, 9] [%] | viability [6, 10] [%] | inhibition [7] | inhibition [8]
COc1cccc(C2=Nn3c(nnc3-c3ccccc3O)SC2)c1 | 100 | 61% (inactive) | 100% (inactive) | 89.4% (inactive) | 67.2% (inactive) | -18.5% (inactive) | 85.7 | 67.2 | -3.16% (inactive) | -2.83% (inactive)
Cc1cc(C)c2c(n1)nn1c(N3CCN(c4cccc(Cl)c4)CC3)cc(C)nc21 | 98.5 | 83.5% (inactive) | 98.5% (inactive) | 61.8% (inactive) | 23.1% (active) | 6.38% (inactive) | 16.7 | 23.1 | -5.68% (inactive) | 3.65% (inactive)
Cc1ccc(Oc2ccc(-c3nc(N)nc(N)n3)cc2)cc1 | 112 | 82% (inactive) | 112% (inactive) | 76.6% (inactive) | 108% (inactive) | 23.1% (inactive) | 84.8 | 108 | -5.33% (inactive) | 2.1% (inactive)
CC1=C/C(=C/N(C)c2ccccc2)C(=O)S1 | 109 | 94% (inactive) | 109% (inactive) | 79.7% (inactive) | 89.3% (inactive) | 4.12% (inactive) | 85.2 | 89.3 | 0.41% (inactive) | -3.49% (inactive)
O=C(Nc1ccccc1N1CCN(C(=O)c2ccc(Cl)cc2)CC1)c1cc2ccccc2o1 | 69.5 | 79.5% (inactive) | 69.5% (inactive) | 67.8% (inactive) | 85.5% (inactive) | 22.9% (inactive) | 62.6 | 85.5 | 2.53% (inactive) | 0.81% (inactive)
c1ccc(N2CCN(Cc3ccnc4ccccc34)CC2)cc1 | 98 | 81.5% (inactive) | 98% (inactive) | 71.2% (inactive) | 72.4% (inactive) | -21.1% (inactive) | 93.5 | 72.4 | -6.22% (inactive) | -0.82% (inactive)
CSC1=NCCN1C(=O)c1ccc(S(=O)(=O)N2CCCC2)cc1 | 111 | 107% (inactive) | 111% (inactive) | 91.2% (inactive) | 91.3% (inactive) | -1.11% (inactive) | 92.4 | 91.3 | 0.77% (inactive) | -3.17% (inactive)
O=C(CCC(=O)N(c1cccc(F)c1)C(C(=O)NC1CCCC1)c1ccncc1)Nc1cccnc1 (stereo not given) | 100 | 95.5% (inactive) | 100% (inactive) | 97.1% (inactive) | 91.7% (inactive) | -4.02% (inactive) | 95.8 | 91.7 | -0.8% (inactive) | 2.74% (inactive)
COc1ccc(C(CNC(=O)c2cc(C)oc2C)N2CCOCC2)cc1 (stereo not given) | 126 | 96.5% (inactive) | 126% (inactive) | 91.6% (inactive) | 101% (inactive) | -9.67% (inactive) | 110 | 101 | -3.64% (inactive) | -0.32% (inactive)
O=C(C1CC1)N1CCC(c2nc(-c3ccc(S(=O)(=O)NCC4CCCO4)cc3)no2)CC1 (stereo not given) | 74.5 | 114% (inactive) | 74.5% (inactive) | 54.7% (inactive) | 90.6% (inactive) | -9.35% (inactive) | 99.9 | 90.6 | 0.41% (inactive) | -0.82% (inactive)
c1cc(-c2nc3ccccc3o2)nc(-c2nc3ccccc3o2)c1 | 122 | 94.5% (inactive) | 122% (inactive) | 90.9% (inactive) | 87.6% (inactive) | 7.43% (inactive) | 80.2 | 87.6 | -4.21% (inactive) | 1.83% (inactive)
Cc1cc(NC(=O)c2cc3ccccc3o2)cc(C)c1OCC(=O)N1CCOCC1 | 92.5 | 102% (inactive) | 92.5% (inactive) | 90.6% (inactive) | 90.3% (inactive) | 0.745% (inactive) | 89.5 | 90.3 | -6.89% (inactive) | -1.8% (inactive)
CCn1c(SCC(=O)c2ccc3c(c2)OCCO3)nnc1-c1ccco1 | 102 | 95% (inactive) | 102% (inactive) | 111% (inactive) | 98.6% (inactive) | 0.66% (inactive) | 97.9 | 98.6 | -4% (inactive) | -0.65% (inactive)
O=C(c1ccccc1)c1ccc(N2CCOCC2)c(NC(=O)c2ccco2)c1 | 82.5 | 78.5% (inactive) | 82.5% (inactive) | 81.1% (inactive) | 87.3% (inactive) | 15.7% (inactive) | 71.6 | 87.3 | -3.16% (inactive) | 2.86% (inactive)
Cc1cc(C)n(-c2cc(N3CCOCC3)nc(-c3ccccc3)n2)n1 | 85 | 104% (inactive) | 85% (inactive) | 75.7% (inactive) | 73.6% (inactive) | -7.4% (inactive) | 81 | 73.6 | -5.79% (inactive) | 4.17% (inactive)
COc1ccc(N2CCN(Cc3nc(-c4ccc(Cl)cc4Cl)no3)CC2)cc1 | 117 | 83.5% (inactive) | 117% (inactive) | 70.5% (inactive) | 91.5% (inactive) | 9.36% (inactive) | 82.2 | 91.5 | -4.68% (inactive) | -5.57% (inactive)

Structure (SMILES) | viability [1] [%] | Her2 level [2] | viability [3] | viability [4] | viability [5] | differential viability (reversal) ([6]; H69AR cells + 2 uM doxorubicin) | viability [6, 9] [%] | viability [6, 10] [%] | inhibition [7] | inhibition [8]
O=C(NCc1ccccc1)C1CCN(S(=O)(=O)N2CCCCCC2)CC1 | 85 | 106% (inactive) | 85% (inactive) | 109% (inactive) | 96.7% (inactive) | 3.6% (inactive) | 93.1 | 96.7 | 6.49% (inactive) | -6.23% (inactive)
CCOC(=O)CSc1nc2ccccc2n2cnnc12 | 104 | 76.5% (inactive) | 104% (inactive) | 91.4% (inactive) | 83.9% (inactive) | 2.78% (inactive) | 81.1 | 83.9 | -5.54% (inactive) | -2% (inactive)
c1ccc(N=P(c2nc3ccccc3o2)(N2CCOCC2)N2CCOCC2)cc1 | 119 | 89.5% (inactive) | 119% (inactive) | 104% (inactive) | 91.4% (inactive) | 1.96% (inactive) | 89.4 | 91.4 | -4.27% (inactive) | 7.26% (inactive)
CCOC(=O)C1=C(C)OC(N)=C(C#N)C1c1ccoc1 (stereo not given) | 111 | 107% (inactive) | 111% (inactive) | 88.1% (inactive) | 95.3% (inactive) | 11.2% (inactive) | 84 | 95.3 | 1.04% (inactive) | -4.17% (inactive)
O=C(CSc1nc2ccccc2o1)Nc1ccccc1 | 107 | 124% (inactive) | 107% (inactive) | 105% (inactive) | 79% (inactive) | -11.4% (inactive) | 90.4 | 79 | -0.9% (inactive) | -4.83% (inactive)
CC(C)=CCCC(C)CN(C)CCc1ccccn1 (stereo not given) | 79 | 97% (inactive) | 79% (inactive) | 101% (inactive) | 98.6% (inactive) | 21.2% (inactive) | 77.3 | 98.6 | -5.19% (inactive) | -3.61% (inactive)
CC(C)(C)C1=C[C@@H](CO)C[C@@H](CO)C1 | 86 | 87% (inactive) | 86% (inactive) | 94.2% (inactive) | 87.3% (inactive) | -0.585% (inactive) | 87.9 | 87.3 | -4.13% (inactive) | -5.08% (inactive)
O=C(NC12CC3CC(CC(C3)C1)C2)c1cncc(O)c1 | 104 | 89% (inactive) | 104% (inactive) | 88.2% (inactive) | 85.6% (inactive) | -9.31% (inactive) | 94.9 | 85.6 | -6.36% (inactive) | 0.32% (inactive)
O=C(NCc1ccco1)C1CCN(C(=O)c2cc3sccc3n2Cc2ccc(F)cc2)CC1 | 94.5 | 62.5% (inactive) | 94.5% (inactive) | 56.1% (inactive) | 67.1% (inactive) | -6.56% (inactive) | 73.7 | 67.1 | -5.87% (inactive) | 5.74% (inactive)
O=C(CSc1ncnc2sc3c(c12)CCCCC3)NCc1ccco1 | 92.5 | 61% (inactive) | 92.5% (inactive) | 41.3% (inactive) | 18% (active) | -52.1% (inactive) | 70.1 | 18 | -2.63% (inactive) | -3.65% (inactive)
C/C(=C(\C#N)C(=O)NCCCN1CCOCC1)N(C)C | 96.5 | 106% (inactive) | 96.5% (inactive) | 95.2% (inactive) | 102% (inactive) | 8.58% (inactive) | 93.1 | 102 | -1.58% (inactive) | 5.57% (inactive)
C=CCn1c(COc2ccccc2)nnc1SCC(=O)C(C)(C)C | 78 | 107% (inactive) | 78% (inactive) | 102% (inactive) | 97.8% (inactive) | 5.13% (inactive) | 92.6 | 97.8 | -1.95% (inactive) | -4.67% (inactive)
N#Cc1c(N2C(=O)C3C4C=CC(C4)C3C2=O)sc2c1CCC2 (stereo not given) | 91.5 | 86.5% (inactive) | 91.5% (inactive) | 91% (inactive) | 90.3% (inactive) | -10.1% (inactive) | 100 | 90.3 | -5.07% (inactive) | -2.62% (inactive)
CCOC(=O)CSC1=C(C#N)C(=O)NC(c2ccc(OC)c(OC)c2)S1 (stereo not given) | 104 | 99% (inactive) | 104% (inactive) | 74.6% (inactive) | 97.2% (inactive) | -1.72% (inactive) | 99 | 97.2 | -4.79% (inactive) | 0.16% (inactive)
CCOc1ccc(N(CC)C(=O)COc2cc(=O)n(C)c3ccccc23)cc1 | 84.5 | 86% (inactive) | 84.5% (inactive) | 93.6% (inactive) | 86.1% (inactive) | -2.48% (inactive) | 88.6 | 86.1 | -3.07% (inactive) | 0.98% (inactive)
CCc1[nH]nc2c1C(c1ccncc1)C(C#N)=C(N)O2 (stereo not given) | 108 | 112% (inactive) | 108% (inactive) | 106% (inactive) | 95.9% (inactive) | -3.88% (inactive) | 99.8 | 95.9 | -4.46% (inactive) | -4.92% (inactive)
